In the library only some 2.1% were active in any assay of this set; here they are far more common.
LMPTP block = blocks human LMPTP phosphatase. recombinant LMPTP-A, OMFP fluorogenic substrate, fluorescence intensity. P24666. 360,000 compounds, 0.22% hits. inhibition, % at 20 µM;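 active means compounds that cut the enzyme signal by at least half of the control window in the single-dose screen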
Target sequence (P24666 whole entry, looked up): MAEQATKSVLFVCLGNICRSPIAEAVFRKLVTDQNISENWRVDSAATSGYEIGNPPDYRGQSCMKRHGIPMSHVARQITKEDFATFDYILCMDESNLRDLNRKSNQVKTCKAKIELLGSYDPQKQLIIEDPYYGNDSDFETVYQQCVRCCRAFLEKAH
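Assay system: LMPTP-A, protein tyrosine phosphatase of low molecular weight / Medium: pH 6.0 Bis-Tris buffer with DTT and Triton X-100 / Schedule: 50 min enzyme reaction at room temperature, protected from light / Measured by: endpoint fluorescence intensity from OMFP dephosphorylation / Read-out basis: % inhibition relative to no-enzyme and uninhibited control wells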
Scp1 inh = inhibitors of human Scp-1 phosphatase | Q9GZU7 | Recombinant Scp1, phosphopeptide, malachite green phosphate absorbance | inhibition, % at 20 µM | 340,000 compounds, 0.88% hits;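 active means inhibition above about 50% at 20 µM, limit read from the data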
Target sequence (Q9GZU7 76-261 limits assumed): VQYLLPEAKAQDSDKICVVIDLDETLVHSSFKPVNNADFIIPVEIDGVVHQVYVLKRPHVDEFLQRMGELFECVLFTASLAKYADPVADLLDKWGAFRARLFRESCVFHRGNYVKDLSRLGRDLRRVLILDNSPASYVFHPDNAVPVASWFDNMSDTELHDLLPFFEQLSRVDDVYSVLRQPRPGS
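Assay system: SCP-1 catalytic fragment, aa 76-261 | Buffer or medium: Tris acetate buffer pH 5.5 with MgCl2 and Tween-20 | Compound: One concentration, 20 µM, with 1.0% DMSO | Also added: Phospho 17-mer peptide substrate | Signal: Absorbance at 630 nm | Incubation: 45 min enzyme reaction at room temperature | Measure: % inhibition of SCP-1 phosphate liberation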
GRK2 aptamer HTS = human GRK2 inhibition via aptamer displacement; P25098; bead flow cytometry, FAM-aptamer displacement from GRK2; inhibition of aptamer binding, % at 10 µM; 330,000 compounds, 0.59% hits; AID 488847;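 active means inhibition of aptamer binding above 40%, roughly 3 SD of noise, on plates passing a quality check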;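 further: median bead fluorescence of bound FAM aptamer so fluorescent compounds give negative values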
STEP inh = blocks human striatal-enriched tyrosine phosphatase; inhibition, % at 20 µM; recombinant STEP, OMFP fluorogenic substrate, fluorescence; 360,000 compounds, 0.25% hits; P54829;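 active means inhibition at 20 µM, scaled per plate between control wells, above about 37%, limit read from the data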
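System: STEP (striatal-enriched tyrosine phosphatase) enzyme, cell-free; medium: Bis-Tris pH 6.0 buffer with DTT, detergent; dosing: 20 µM, 1% DMSO; times: reaction 20 min, ambient temperature; detection: fluorescence, 480/540 nm; read-out basis: normalized % inhibition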
SUMO1 PPI mod = alters human SUMO1 binding to SIM partners. P63165. SUMO1 binding to a labelled peptide, TR-FRET, 1 h. inhibition, % at 20 µM. 360,000 compounds, 0.33% hits. AID 602429; in the data active means inhibition above about 37%
Target sequence (P63165 whole entry, looked up): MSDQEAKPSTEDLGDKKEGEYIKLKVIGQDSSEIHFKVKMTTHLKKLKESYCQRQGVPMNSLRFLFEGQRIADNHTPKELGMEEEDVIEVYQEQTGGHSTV
DNMT1 inh = blocks human DNA methyltransferase DNMT1; DNMT1 molecular beacon, Hinp1I cleavage, fluorescence; 360,000 compounds, 0.83% hits; inhibition (reported as % activation of signal), % at 10 µM; P26358; in the data active means inhibition above about 50%
GRK2 CP1 = human GRK2 inhibition confirmation, cherry pick 1 | shares compounds with GRK2 aptamer HTS | bead-bound GRK2, FAM-aptamer displacement, flow cytometry | aptamer displacement, % at 10 µM | 2,000 compounds, 4% hits;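 active means aptamer displacement above 40%, near three times the noise of non-fluorescent compounds, on plates passing quality checks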;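 further: negative values mostly reflect intrinsic compound fluorescence rather than true enhancement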
FAM quench CP1 = aptamer fluorescence quenching in GRK2 counter-screen | shares compounds with GRK2 aptamer HTS | 2,000 tested, under 10 active | Carboxyfluorescein RNA aptamer on beads, flow cytometry quenching; hits give low values | fluorescence response (% of DMSO), % at 10 µM;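 active means compounds that quench the bead-bound fluorescent RNA probe, cutting fluorescence to under half of the solvent control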;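 further: counterscreen run without GRK2 so only probe quenching by compound is measured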
GRK2 CP2 = confirmation of human GRK2 inhibitors binding RNA aptamer site; shares compounds with GRK2 aptamer HTS; bead-bound GRK2, FAM-aptamer displacement, flow cytometry; inhibition of aptamer binding, % at 10 µM; 360 tested, under 10 active; AID 504782;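 active means inhibition of aptamer binding above 40%, about triple the noise seen with nonglowing compounds, on plates passing quality control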;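 further: negative values mostly come from compounds that fluoresce themselves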
FAM quench CP2 = quenches fluorescent RNA aptamer, GRK2 hit artifact; fluorescence response vs DMSO, % at 10 µM; carboxyfluorescein RNA aptamer beads, flow cytometry quenching; hits give low values; shares compounds with GRK2 aptamer HTS; AID 588494; 360 tested, under 10 active;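 active means response vs DMSO under 50%, meaning signal dropped by over half, treated as fluorescence quencher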;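 further: labelled aptamer on streptavidin beads without GRK2 as a quench counter-screen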
Numbers stand for hits; n = inactive; x = no result shown.

SMILES	LMPTP block	Scp1 inh	GRK2 aptamer HTS	STEP inh	SUMO1 PPI mod	DNMT1 inh	GRK2 CP1	FAM quench CP1	others
O=C(CN1CCc2ccccc2C1)Nc1ccccc1C(F)(F)F	n	n	48.0	n	n	n	n	n
Cc1nc(CN2CCOCC2)cc(=O)[nH]1	n	n	48.0	n	n	n	n	n
COc1ccc(OC(=O)c2cnn(-c3ccccc3)c2C)cc1	n	n	44.0	n	n	n	n	n
Cc1cc(C)nc(SCNC(=O)c2ccccc2)n1	n	n	48	n	n	n	n	n
CSCCC(NC(=O)c1ccco1)C(=O)N1CCCC(C(F)(F)F)C1 (stereo not given)	n	n	n	n	n	n	x	x
COc1ccc(Cc2cc(NCc3ccccc3)c3ncn(C(C)C)c3c2)cc1	n	n	97.0	n	n	n	x	x	GRK2 CP2=n;FAM quench CP2=n
COc1ccc(NC(=O)CN2C(=O)CSc3ncccc32)cc1	n	n	n	n	n	n	x	x
CC(Oc1ccccc1)C(=O)N1CCN(c2ccc(N3CCOCC3)nn2)CC1 (stereo not given)	n	n	n	n	n	n	n	n
COc1ccc(-c2cc(C(=O)Nc3cc(OC)cc(C(=O)Nc4cccc(C(F)(F)F)c4)c3)[nH]n2)cc1	n	n	n	n	n	n	n	n
CCOC(=O)c1c(C)nc2sc3c(=O)[nH]cnc3c2c1-c1ccc(OC)cc1	n	n	n	n	n	n	x	x
Cc1cccc(C)c1NC(=O)CN(C)CC(=O)c1c(N)n(Cc2ccccc2)c(=O)n(C)c1=O	n	n	n	n	n	n	n	n
O=C(NC1CC1)c1cccc(NC(=O)c2cnn(-c3ccccc3)n2)c1	n	n	n	n	n	n	n	n
CCN1CCCC1Cn1cnc2c([nH]c3ccc(Cl)cc32)c1=O (stereo not given)	n	n	92	n	n	n	n	n
Cc1ccc(/C=C2/N=C(c3ccccc3)NNC2=O)cc1	n	n	93.0	n	n	n	n	n
O=C(NCc1ccc(Cl)cc1)c1cc(S(=O)(=O)N2CCCCC2)c[nH]1	n	n	43.0	n	n	n	n	n
Cc1cc(=O)oc2ccc(OCC(=O)NCc3ccco3)cc12	n	n	n	n	n	n	x	x
NC(=S)N1OC[C@@H]2COc3ccc4ccccc4c3[C@@H]21	n	n	65.0	n	n	n	n	n
CCCN1CCN(C(=O)CCc2nnc3ccc(N4CCN(c5cccc(OC)c5)CC4)nn23)CC1	n	n	n	n	n	n	x	x
COc1ccc2oc(C(=O)N(Cc3ccco3)Cc3cccs3)c(C)c2c1	n	n	80.0	n	n	n	n	n
O=C(COC(=O)COc1ccccc1[N+](=O)[O-])NCc1ccc2c(c1)OCO2	n	n	43	n	n	n	n	n
C[C@H]1CN([C@@H](C)CO)S(=O)(=O)c2ccc(Br)cc2O[C@H]1CN(C)C(=O)CCN1CCCCC1	n	x	x	n	n	n	x	x
O=C(NCc1cccnc1)C1CCN(S(=O)(=O)c2cc(Cl)ccc2Cl)CC1	n	n	n	n	n	n	x	x
Cc1ccc(N(CC(O)Cn2c3ccccc3c3ccccc32)S(C)(=O)=O)cc1 (stereo not given)	n	n	54	n	n	n	n	n
CCn1cnc2cc(NCc3ccc(Br)cc3)ccc21	x	n	44.0	x	x	x	n	n
O=c1cc(CN2CCCCC2)nc(C2CC2)[nH]1	n	n	n	n	n	n	x	x
SMILES	LMPTP block	Scp1 inh	GRK2 aptamer HTS	STEP inh	SUMO1 PPI mod	DNMT1 inh	GRK2 CP1	FAM quench CP1	others
O=C(CSc1nnc(-c2ccc(O)cc2)n1-c1ccccc1)CC(=O)Nc1ccccc1	n	n	92.0	n	n	n	x	x	GRK2 CP2=n;FAM quench CP2=n
CCN(CC(=O)Nc1ccc(NC(C)=O)cc1)C(=O)C1CC(=O)N(CCc2ccc(OC)c(OC)c2)C1 (stereo not given)	n	n	92.0	n	n	n	n	n
O=Nc1c(O)ccc2cc(S(=O)(=O)O)ccc12	n	n	x	n	n	n	x	x
CC(C)(C)OC(=O)NCCCCCNC(=O)c1nc[nH]c1C(=O)N1CCN(C(=O)OC(C)(C)C)CC1	n	n	n	n	n	n	x	x
Cc1nc(Oc2cccc(Cl)c2)c2oc3ccccc3c2n1	n	n	41	n	n	n	n	n
O=C(c1cnn(C(=O)COc2ccc(Cl)cc2)c1)c1ccccc1O	n	n	n	n	n	n	x	x
O=C(C[C@@H]1C[C@@H]2c3cc(NS(=O)(=O)c4ccc(F)cc4)ccc3O[C@@H]2[C@@H](CO)O1)NC1CCCCC1	n	x	x	n	n	n	x	x
Cc1cc(NC(=O)CSCC(=O)N(c2ccc(F)cc2)C(C(=O)NC2CCCCC2)c2ccc(O)c(O)c2)no1 (stereo not given)	n	n	n	n	n	n	x	x
COc1ccc(N2CCN(C(=O)CCCOc3cc(=O)n(C)c4ccccc34)CC2)cc1	n	n	56	n	n	n	n	n
O=C(NCCc1ccc(F)cc1)c1cccc2c1C(=O)c1ccc(N3CCC(Cc4ccccc4)CC3)cc1S2(=O)=O	n	n	n	n	n	n	n	n
NS(=O)(=O)c1cccc(NC(=O)CSc2nnc(-c3ccccc3F)n2C2CC2)c1	n	n	n	n	n	n	x	x
Nc1c(C(=O)NCc2cccs2)nnn1CC(=O)Nc1cccc(Cl)c1	n	n	42.0	n	n	n	x	x	GRK2 CP2=n;FAM quench CP2=n
CCCc1c(C(=O)N/N=C(\C)CCc2ccccc2)nnn1-c1nonc1N	n	n	70	n	n	n	n	n
O=C(COC(=O)c1cccc(OC(F)F)c1)Nc1ncccn1	n	n	n	n	n	n	n	n
Cc1ccc(C(=O)OCC(=O)NC2CCCC2)cc1C	n	n	n	n	n	n	x	x
Cc1oc(/N=C/c2ccccc2)c(C#N)c1C	n	n	n	n	n	n	x	x
CCc1ccc(NC(=O)C2CC=CCC2C(=O)O)cc1 (stereo not given)	n	n	n	n	n	n	x	x
COc1ccc(CN(C)C(=O)c2cccc(S(=O)(=O)N3CCCc4ccccc43)c2)c(OC)c1OC	n	n	x	n	n	n	n	n
CC(=O)NN1C(=O)/C(=C\c2ccc(C)cc2)SC1=S	n	n	n	n	n	n	x	x
O=C(CNC(=O)c1ccc(Br)cc1)N=Nc1c(O)[nH]c2ccc([N+](=O)[O-])cc12	n	n	n	n	n	n	x	x

Source: PubChem BioAssay (several laboratories)
